Laboratory results published in ChEMBL document CHEMBL1158565, “Antagonism of 4-substituted 1,4-dihydropyridine-3,5-dicarboxylates toward voltage-dependent L-type Ca2+ channels Ca V 1.3 and Ca V 1.2” (Bioorg Med Chem, 2010).

Tests used:
[1] = molecular target: Voltage-dependent L-type calcium channel subunit alpha-1D (Rattus norvegicus) (UniProt P27732); assay: Antagonist activity at rat Cav1.3 expressed in HEK293 cells assessed as inhibition of voltage pulse-induced calcium current at 200 nM by whole-cell patch-clamp recording
Sequence of Voltage-dependent L-type calcium channel subunit alpha-1D (Rattus norvegicus) (P27732 whole entry, the tested form may be a part): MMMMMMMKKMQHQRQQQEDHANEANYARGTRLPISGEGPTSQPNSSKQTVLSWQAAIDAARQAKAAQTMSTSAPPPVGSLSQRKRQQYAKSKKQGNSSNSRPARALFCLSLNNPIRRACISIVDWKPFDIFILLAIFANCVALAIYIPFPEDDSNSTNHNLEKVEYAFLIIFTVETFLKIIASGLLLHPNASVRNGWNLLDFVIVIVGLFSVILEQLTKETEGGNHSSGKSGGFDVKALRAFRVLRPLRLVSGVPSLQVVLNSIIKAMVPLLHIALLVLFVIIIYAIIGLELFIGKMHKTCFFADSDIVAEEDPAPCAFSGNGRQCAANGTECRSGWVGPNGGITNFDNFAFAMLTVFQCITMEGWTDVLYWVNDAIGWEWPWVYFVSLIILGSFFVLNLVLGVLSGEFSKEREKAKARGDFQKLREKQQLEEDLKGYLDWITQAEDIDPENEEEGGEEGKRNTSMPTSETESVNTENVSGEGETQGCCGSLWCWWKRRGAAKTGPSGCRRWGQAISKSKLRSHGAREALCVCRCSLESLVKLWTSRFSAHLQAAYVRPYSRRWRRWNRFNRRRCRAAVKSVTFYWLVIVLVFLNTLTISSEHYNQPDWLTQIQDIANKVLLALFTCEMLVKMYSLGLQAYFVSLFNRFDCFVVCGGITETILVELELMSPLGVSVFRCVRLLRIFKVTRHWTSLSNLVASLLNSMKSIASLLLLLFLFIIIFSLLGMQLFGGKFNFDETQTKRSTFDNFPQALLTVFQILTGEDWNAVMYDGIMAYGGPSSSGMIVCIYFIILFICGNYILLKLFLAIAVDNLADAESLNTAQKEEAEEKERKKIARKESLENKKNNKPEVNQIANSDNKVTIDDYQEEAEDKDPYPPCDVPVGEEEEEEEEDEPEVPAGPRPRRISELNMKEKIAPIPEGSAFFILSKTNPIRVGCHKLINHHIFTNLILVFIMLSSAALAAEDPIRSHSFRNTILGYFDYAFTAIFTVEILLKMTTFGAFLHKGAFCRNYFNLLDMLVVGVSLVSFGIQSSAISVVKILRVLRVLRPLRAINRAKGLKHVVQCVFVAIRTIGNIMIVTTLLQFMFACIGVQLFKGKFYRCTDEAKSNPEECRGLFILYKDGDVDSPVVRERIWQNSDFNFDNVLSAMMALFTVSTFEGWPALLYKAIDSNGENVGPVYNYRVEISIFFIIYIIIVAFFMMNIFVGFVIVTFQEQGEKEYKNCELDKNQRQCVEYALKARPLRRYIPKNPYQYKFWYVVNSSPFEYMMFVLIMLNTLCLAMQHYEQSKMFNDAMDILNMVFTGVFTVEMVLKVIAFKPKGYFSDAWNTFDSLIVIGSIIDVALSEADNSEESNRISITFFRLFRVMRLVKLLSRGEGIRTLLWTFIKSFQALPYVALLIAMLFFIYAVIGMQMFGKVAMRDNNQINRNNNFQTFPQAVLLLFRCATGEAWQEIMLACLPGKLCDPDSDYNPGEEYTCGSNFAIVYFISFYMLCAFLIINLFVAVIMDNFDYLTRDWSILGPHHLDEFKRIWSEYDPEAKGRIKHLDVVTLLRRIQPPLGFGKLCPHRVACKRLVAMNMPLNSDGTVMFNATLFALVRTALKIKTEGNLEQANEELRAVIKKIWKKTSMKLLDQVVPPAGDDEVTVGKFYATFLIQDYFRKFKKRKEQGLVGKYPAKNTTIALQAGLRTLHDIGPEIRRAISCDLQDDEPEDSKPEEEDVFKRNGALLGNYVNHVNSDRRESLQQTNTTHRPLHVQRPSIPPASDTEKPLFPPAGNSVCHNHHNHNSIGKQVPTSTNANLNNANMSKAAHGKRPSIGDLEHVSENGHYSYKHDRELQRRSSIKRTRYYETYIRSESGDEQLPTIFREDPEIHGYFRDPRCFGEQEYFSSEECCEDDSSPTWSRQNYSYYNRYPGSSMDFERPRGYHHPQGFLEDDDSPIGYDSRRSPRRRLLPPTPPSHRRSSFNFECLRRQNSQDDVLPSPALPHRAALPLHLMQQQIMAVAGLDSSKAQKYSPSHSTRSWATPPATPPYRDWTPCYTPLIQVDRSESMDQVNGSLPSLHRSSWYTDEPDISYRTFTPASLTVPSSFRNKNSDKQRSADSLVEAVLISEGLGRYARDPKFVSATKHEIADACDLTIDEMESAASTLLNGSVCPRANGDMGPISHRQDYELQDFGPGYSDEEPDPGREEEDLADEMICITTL

[2] = molecular target: T1, Voltage-dependent L-type calcium channel subunit alpha-1C (Oryctolagus cuniculus, UniProt P15381); assay: Antagonist activity at rabbit Cav1.2 expressed in tsA201 cells assessed as inhibition of voltage pulse-induced calcium current at 200 nM by whole-cell patch-clamp recording
T1 sequence (P15381 whole entry): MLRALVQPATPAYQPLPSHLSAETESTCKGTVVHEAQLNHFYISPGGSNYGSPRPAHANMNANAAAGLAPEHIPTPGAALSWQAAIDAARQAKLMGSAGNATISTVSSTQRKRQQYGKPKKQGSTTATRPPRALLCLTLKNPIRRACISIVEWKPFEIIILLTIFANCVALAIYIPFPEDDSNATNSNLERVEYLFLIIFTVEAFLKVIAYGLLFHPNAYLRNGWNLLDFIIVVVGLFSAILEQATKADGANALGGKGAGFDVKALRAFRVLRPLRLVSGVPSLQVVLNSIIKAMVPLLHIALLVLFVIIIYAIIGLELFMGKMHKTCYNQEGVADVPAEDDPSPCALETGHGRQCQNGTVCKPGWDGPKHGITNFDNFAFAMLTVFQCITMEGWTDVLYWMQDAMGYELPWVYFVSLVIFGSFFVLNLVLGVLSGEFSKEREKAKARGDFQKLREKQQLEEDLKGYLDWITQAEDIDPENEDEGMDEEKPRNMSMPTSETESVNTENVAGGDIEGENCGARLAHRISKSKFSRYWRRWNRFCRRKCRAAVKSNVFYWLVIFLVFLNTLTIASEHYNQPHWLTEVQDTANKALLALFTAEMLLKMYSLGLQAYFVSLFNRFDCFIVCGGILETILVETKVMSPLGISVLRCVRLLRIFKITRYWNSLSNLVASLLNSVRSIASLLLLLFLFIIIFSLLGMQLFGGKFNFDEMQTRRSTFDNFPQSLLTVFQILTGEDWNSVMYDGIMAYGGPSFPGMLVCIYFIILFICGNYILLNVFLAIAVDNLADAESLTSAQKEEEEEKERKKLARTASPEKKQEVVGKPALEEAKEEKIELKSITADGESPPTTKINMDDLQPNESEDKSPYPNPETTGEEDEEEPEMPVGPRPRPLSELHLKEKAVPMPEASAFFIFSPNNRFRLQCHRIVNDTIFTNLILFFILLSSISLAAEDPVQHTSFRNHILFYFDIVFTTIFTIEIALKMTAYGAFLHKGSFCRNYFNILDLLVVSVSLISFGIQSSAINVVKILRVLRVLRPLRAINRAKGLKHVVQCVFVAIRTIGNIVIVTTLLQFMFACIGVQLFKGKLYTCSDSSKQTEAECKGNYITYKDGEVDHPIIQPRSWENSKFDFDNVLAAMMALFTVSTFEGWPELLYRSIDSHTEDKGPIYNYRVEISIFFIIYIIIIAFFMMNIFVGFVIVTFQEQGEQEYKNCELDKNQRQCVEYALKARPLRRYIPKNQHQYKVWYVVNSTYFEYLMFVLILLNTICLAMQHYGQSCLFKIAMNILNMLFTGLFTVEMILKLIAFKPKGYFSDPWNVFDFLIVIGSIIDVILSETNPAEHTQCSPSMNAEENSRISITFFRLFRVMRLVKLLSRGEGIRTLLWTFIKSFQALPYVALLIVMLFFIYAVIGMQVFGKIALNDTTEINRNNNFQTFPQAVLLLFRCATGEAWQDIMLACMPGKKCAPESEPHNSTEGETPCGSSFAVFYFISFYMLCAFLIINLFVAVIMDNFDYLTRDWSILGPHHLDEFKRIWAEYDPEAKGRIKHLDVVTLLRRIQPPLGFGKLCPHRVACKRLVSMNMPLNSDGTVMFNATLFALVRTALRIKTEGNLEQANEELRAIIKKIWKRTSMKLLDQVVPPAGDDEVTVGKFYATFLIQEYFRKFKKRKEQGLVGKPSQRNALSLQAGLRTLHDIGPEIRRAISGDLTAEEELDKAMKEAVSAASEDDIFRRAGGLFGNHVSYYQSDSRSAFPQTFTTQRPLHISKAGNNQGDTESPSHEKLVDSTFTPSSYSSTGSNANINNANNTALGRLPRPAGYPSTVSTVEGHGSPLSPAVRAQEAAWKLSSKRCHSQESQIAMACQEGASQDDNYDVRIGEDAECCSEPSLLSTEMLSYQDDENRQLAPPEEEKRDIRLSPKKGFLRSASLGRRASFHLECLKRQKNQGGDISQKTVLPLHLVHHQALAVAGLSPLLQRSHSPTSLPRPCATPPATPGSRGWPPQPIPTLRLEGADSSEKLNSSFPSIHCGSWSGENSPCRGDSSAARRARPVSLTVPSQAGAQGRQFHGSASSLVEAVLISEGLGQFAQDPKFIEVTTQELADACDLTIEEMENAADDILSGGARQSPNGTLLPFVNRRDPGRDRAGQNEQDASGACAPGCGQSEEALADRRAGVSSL

[3] = Selectivity ratio of antagonist activity at rat Cav1.3 to antagonist activity at rabbit Cav1.2 at 200 nM; type: functional
How it was run: (§1)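 Percent inhibition of Cav1.3 current was divided by that of Cav1.2 at the same concentration. Currents were from whole-cell patch clamp in transiently transfected tsA201 cells: Ba2+ bath, pH 7.4, steps from -60 mV, about 22 °C.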

[4] = molecular target: T1, Voltage-dependent L-type calcium channel subunit alpha-1C; assay: Antagonist activity at rabbit Cav1.2 expressed in tsA201 cells assessed as inhibition of voltage pulse-induced calcium current at 1000 nM by whole-cell patch-clamp recording
[5] = molecular target: Voltage-dependent L-type calcium channel subunit alpha-1D (Rattus norvegicus) (UniProt P27732); assay: Antagonist activity at rat Cav1.3 expressed in HEK293 cells assessed as inhibition of voltage pulse-induced calcium current at 10 nM by FLIPR calcium 4 assay; type: functional, cell-based; conditions: in the assay text read “by whole-cell patch-clamp recording” for “by FLIPR calcium 4 assay”
How it was run: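 Whole-cell patch clamp on tsA201 cells transiently cotransfected with rabbit Cav1.2 α1C or rat Cav1.3 α1D, Cavβ3 and Cavα2δ-1 (1:1:1) plus GFP. GFP cells were recorded after replating at 48 h. Bath (mM): 110 NaCl, 1 MgCl2, 10 BaCl2, 10 HEPES, 10 glucose, 20 CsCl, pH 7.4. Compound was diluted from DMSO stock and perfused. Pulses ran from -60 mV to +10 or 0 mV with tetrodotoxin at about 22 °C. Read-out was percent current inhibition.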

[6] = Selectivity ratio of antagonist activity at rat Cav1.3 to antagonist activity at rabbit Cav1.2 at 10 nM; type: functional
How it was run: as §1

[7] = molecular target: T1, Voltage-dependent L-type calcium channel subunit alpha-1C; assay: Antagonist activity at rabbit Cav1.2 expressed in tsA201 cells assessed as inhibition of voltage pulse-induced calcium current at 10 nM by whole-cell patch-clamp recording
[8] = molecular target: Voltage-dependent L-type calcium channel subunit alpha-1D (Rattus norvegicus) (UniProt P27732); assay: Antagonist activity at rat Cav1.3 expressed in HEK293 cells assessed as inhibition of voltage pulse-induced calcium current at 10 nM by whole-cell patch-clamp recording
[9] = molecular target: T1, Voltage-dependent L-type calcium channel subunit alpha-1C; assay: Antagonist activity at rabbit Cav1.2 expressed in HEK293 cells assessed as inhibition of voltage pulse-induced calcium current at 1000 nM by FLIPR calcium 4 assay; type: functional, cell-based
[10] = Selectivity ratio of IC50 for Cav1.2 to IC50 for Cav1.3
[11] = Selectivity ratio of antagonist activity at rat Cav1.3 to antagonist activity at rabbit Cav1.2 at 500 nM; type: functional
How it was run: as §1

[12] = molecular target: Voltage-dependent L-type calcium channel subunit alpha-1D (Rattus norvegicus) (UniProt P27732); assay: Antagonist activity at rat Cav1.3 expressed in tsA201 cells assessed as inhibition of voltage pulse-induced calcium current at 500 nM by whole-cell patch-clamp recording
[13] = molecular target: T1, Voltage-dependent L-type calcium channel subunit alpha-1C; assay: Antagonist activity at rabbit Cav1.2 expressed in tsA201 cells assessed as inhibition of voltage pulse-induced calcium current at 500 nM by whole-cell patch-clamp recording

Question: What does the source list for `CCOC(=O)C1=C(C)NC(C)=C(C(=O)OCC)C1c1cccc(C(F)(F)F)c1`?
Answer: inhibition [1]: 84%; inhibition at 0.2 µM [2]: 85%; Selectivity ratio [3]: 0.99

Question: For `CCOC(=O)C1=C(C)N(C)C(C)=C(C(=O)OCC)C1c1cccc([N+](=O)[O-])c1`, which inhibition at 1 µM [4] is on record?
Answer: 35%

Question: For `CCOC(=O)C1=C(C)NC(C)=C(C(=O)OCC)C1c1ccc(-c2cccs2)s1`, which inhibition at 1 µM [4] is on record?
Answer: 35%

Question: For `CCOC(=O)C1=C(C)NC(C)=C(C(=O)OCC)C1C(C)c1ccccc1` (stereo unspecified), which inhibition at 1 µM [4] is on record?
Answer: 28%

Question: For `CC1=C(C(=O)OC(C)(C)C)C(c2ccc([N+](=O)[O-])cc2)C(C(=O)OC(C)(C)C)=C(C)N1`, which inhibition at 1 µM [4] is on record?
Answer: 36%

Question: For `CCOC(=O)C1=C(C)NC(C)=C(C(=O)OCC)C1c1ccc([N+](=O)[O-])o1`, which inhibition [1] is on record?
Answer: 41%

Question: What about the inhibition at 0.2 µM [2] of the same compound?
Answer: 43%

Question: What about the Selectivity ratio [3] of the same compound?
Answer: 0.95

Question: Which inhibition [1] does the source give for `CCOC(=O)C1=C(C)N=C(C)/C(=C(/O)OCC)C1c1cccc(OC)c1` (stereo unspecified) here?
Answer: 44%

Question: And the inhibition at 0.2 µM [2]?
Answer: 69%

Question: What about the Selectivity ratio [3] of the same compound?
Answer: 0.64

Question: What does the source list for `CCOC(=O)C1=C(C)NC(C)=C(C(=O)OC)C1c1ccccc1[N+](=O)[O-]` (stereo unspecified)?
Answer: inhibition [5]: 26%; Selectivity ratio [6]: 0.63; inhibition at 0.01 µM [7]: 41%

Question: With `CCOC(=O)C1=C(C)N=C(C)/C(=C(/O)OCC)C1c1cccnc1` (stereo unspecified) as the compound, how does the inhibition [1] read?
Answer: 14%

Question: What about the inhibition at 0.2 µM [2] of the same compound?
Answer: 25%

Question: And the Selectivity ratio [3]?
Answer: 0.56

Question: Which inhibition at 1 µM [4] does the source give for `CCOC(=O)C1=C(C)N=C(C)/C(=C(/O)OCC)C1/C=C/c1ccccc1` (stereo unspecified) here?
Answer: 30%

Question: Which inhibition [8] does the source give for `CCOC(=O)C1=C(C)NC(C)=C(C(=O)OCC)C1c1cccc([N+](=O)[O-])c1` here?
Answer: 43%

Question: And the Selectivity ratio [6]?
Answer: 1.34

Question: What about the inhibition at 0.01 µM [7] of the same compound?
Answer: 32%

Question: With `CCOC(=O)C1=C(C)NC(C)=C(C(=O)OC)C1c1ccc([N+](=O)[O-])cc1` (stereo unspecified) as the compound, how does the inhibition at 1 µM [4] read?
Answer: 48%

Question: For `CCOC(=O)C1=C(C)NC(C)=C(C(=O)OCC)C1c1ccc(OCc2ccc(Br)cc2)cc1`, which inhibition at 1 µM [4] is on record?
Answer: 38%

Question: For `CCOC(=O)C1=C(CC)NC(CC)=C(C(=O)OCC)C1c1ccc([N+](=O)[O-])cc1`, which inhibition at 1 µM [9] is on record?
Answer: 58%

Question: Which results are given for `CCOC(=O)C1=C(C)N=C(C)/C(=C(/O)OCC)C1c1ccco1` (stereo unspecified)?
Answer: inhibition [1]: 48%; inhibition at 0.2 µM [2]: 72%; Selectivity ratio [3]: 0.67

Question: For `CCOC(=O)C1=C(CC)NC(C)=C(C(=O)OC)C1c1ccc([N+](=O)[O-])cc1` (stereo unspecified), which inhibition at 1 µM [4] is on record?
Answer: 28%

Question: With `CCOC(=O)C1=C(C)NC(C)=C(C(=O)OCC)C1c1ccc([N+](=O)[O-])cc1` as the compound, how does the inhibition at 1 µM [4] read?
Answer: 48%

Question: For `CCOC(=O)C1=C(C)NC(C)=C(C(=O)OCC)C1c1cc2cccc(C)c2nc1Cl`, which inhibition at 1 µM [4] is on record?
Answer: 12%

Question: For `COCCOC(=O)C1=C(C)NC(C)=C(C(=O)OC(C)C)C1c1cccc([N+](=O)[O-])c1` (stereo unspecified), which Ratio IC50 [10] is on record?
Answer: 20

Question: With `CCOC(=O)C1=C(C)NC(C)=C(C(=O)OCC)C1c1cc2cc(Br)ccc2[nH]1` as the compound, how does the Selectivity ratio [11] read?
Answer: 1.03

Question: What about the inhibition [12] of the same compound?
Answer: 43%

Question: What about the inhibition at 0.5 µM [13] of the same compound?
Answer: 42%
